Data: ChEMBL document CHEMBL1141111, “Synthesis and biological evaluation of spin-labeled alkylphospholipid analogs” (J Med Chem, 2005)

Assays:
Homo sapiens [1] = organism: Homo sapiens; assay: (§1) Hemolytic effect (100 uM) on human erythrocytes; type: functional
Method in brief: (§2)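 Blood from a healthy donor was collected in EDTA, the plasma removed, and the cells washed in PBS. Each 1 mL sample held 8.59 × 10^7 erythrocytes in PBS (pH 7.5) with 100 µL of 5.5 mM glucose, plus free lipid (30 nmol) or liposomes (30 or 100 nmol). Samples were shaken 30 min at room temperature and spun at 840g. The supernatant was read with Drabkin's reagent at 540 nm. Results are % of Triton X-100 total lysis, in triplicate.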

Homo sapiens [2] = organism: Homo sapiens; assay: Hemolytic effect (30 uM) on human erythrocytes upon incubation with liposomes for 30 min in pH 7.5; type: functional
Method in brief: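 Washed erythrocytes from a healthy donor's EDTA blood, stored at 4 °C and used within 48 h. About 8.59 × 10^7 cells in 1 mL PBS (pH 7.5) with 5.5 mM glucose solution. Extruded LUVET (SL-APL/cholesterol/dicetyl phosphate 10:10:2), 30 nmol lipid, shaken 30 min at room temperature. Supernatant read with Drabkin's reagent at 540 nm, as % of Triton X-100 lysis, in triplicate.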

Homo sapiens [3] = organism: Homo sapiens; assay: (§3) Hemolytic effect (30 uM) on human erythrocytes upon incubation with lipid for 30 min in pH 7.5; type: functional; method in brief: as §2
[4] = as §1; type: functional; method in brief: as §2
[5] = as §3; type: functional; method in brief: as §2
MCF7 = assay: Inhibitory concentration against MCF-7 cells gwoth; type: functional, cell-based, Homo sapiens
Method in brief: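 MCF7 cells were grown in RPMI-1640 with L-glutamine and 10% heat-inactivated FCS, then seeded at 2 × 10^4 per well the day before treatment. Free or liposomal compound (APL/Ch/DCP 10:10:2, 200 nm extruded LUVs) was serially diluted 200–6.25 µM and applied for 24 h in triplicate. MTT (0.5 mg/mL) was added for 4 h, and formazan was dissolved in DMSO and read at 540 nm. IC50 comes from growth-inhibition curves versus untreated cells, mean ± SD of ≥3 independent experiments.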

Compound: CCCCCCCCCCCCCC1(CCCCOP(=O)([O-])OC2CC[N+](C)(C)CC2)OCC(C)(C)N1[O] (stereo not drawn)
- Hemolysis (Homo sapiens [1]): 17.9%
- Hemolysis (Homo sapiens [2]): 6.6%
- Hemolysis (Homo sapiens [3]): 99%

Compound: CCCCCCC1(CCCCCCCCCCCOP(=O)([O-])OCC[N+](C)(C)C)OCC(C)(C)N1[O] (stereo not drawn)
- Hemolysis (Homo sapiens [1]): 20.3%
- Hemolysis (Homo sapiens [2]): 4.9%
- Hemolysis (Homo sapiens [3]): 98.3%

Compound: CCCCCCC1(CCCCCCCCCCCOP(=O)([O-])OC2CC[N+](C)(C)CC2)OCC(C)(C)N1[O] (stereo not drawn)
- Hemolysis (Homo sapiens [1]): 5.7%
- Hemolysis (Homo sapiens [2]): 4.1%
- Hemolysis (Homo sapiens [3]): 18.3%

Compound: CCCCCCCCCCCCCCCCCCOP(=O)([O-])OC1CC[N+](C)(C)CC1 [PERIFOSINE]
- Hemolysis [4]: 93.5%
- Hemolysis (Homo sapiens [2]): 3.2%
- Hemolysis [5]: 98.1%
- IC50 (MCF7; Homo sapiens, MCF7): 75.8 µM

Compound: CCCCCCCCCCCC1(CCCCCCOP(=O)([O-])OC2CC[N+](C)(C)CC2)OCC(C)(C)N1[O] (stereo not drawn)
- Hemolysis (Homo sapiens [1]): 6.7%
- Hemolysis (Homo sapiens [2]): 4.4%
- Hemolysis (Homo sapiens [3]): 95.2%

Compound: CCCCC1(CCCCCCCCCCCCCOP(=O)([O-])OC2CC[N+](C)(C)CC2)OCC(C)(C)N1[O] (stereo not drawn)
- Hemolysis [4]: 5.3%
- Hemolysis (Homo sapiens [2]): 3.2%
- Hemolysis [5]: 16.1%
- IC50 (MCF7; mcf7): 56.4 µM

Compound: CCCCCCCCC1(CCCCCCCCCOP(=O)([O-])OC2CC[N+](C)(C)CC2)OCC(C)(C)N1[O] (stereo not drawn)
- Hemolysis (Homo sapiens [1]): 5.9%
- Hemolysis (Homo sapiens [2]): 3.7%
- Hemolysis (Homo sapiens [3]): 34.6%
